Reference: ChEMBL document CHEMBL3351838, “Ligand-based pharmacophore modeling and virtual screening for the discovery of novel 17β-hydroxysteroid dehydrogenase 2 inhibitors” (J Med Chem, 2014)

Assays:
[1] = molecular target: T1, 17-beta-hydroxysteroid dehydrogenase type 2 (Homo sapiens) (UniProt P37059); experiment: Inhibition of 17beta-HSD2 (unknown origin) expressed in HEK293 cells lysate assessed as residual enzyme activity at 20 uM; assay type: cell-free
T1 sequence (whole entry): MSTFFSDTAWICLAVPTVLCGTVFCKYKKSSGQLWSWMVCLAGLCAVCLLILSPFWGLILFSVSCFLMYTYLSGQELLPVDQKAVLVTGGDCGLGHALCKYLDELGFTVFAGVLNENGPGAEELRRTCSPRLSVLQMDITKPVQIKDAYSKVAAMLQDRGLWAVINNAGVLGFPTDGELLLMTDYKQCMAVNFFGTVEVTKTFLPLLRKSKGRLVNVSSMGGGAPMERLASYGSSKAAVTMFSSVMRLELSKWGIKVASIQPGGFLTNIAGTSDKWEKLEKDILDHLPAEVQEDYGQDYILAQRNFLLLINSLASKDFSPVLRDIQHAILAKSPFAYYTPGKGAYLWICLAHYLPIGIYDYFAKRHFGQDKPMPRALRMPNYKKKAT
How it was run: (§1)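 Human 17β-HSD2 from lysates of calcium-phosphate-transfected HEK-293 cells (harvested 48 h). Incubated 10 min at 37 °C in TS2 buffer (pH 7.4) with inhibitor or 0.2% DMSO/chloroform. Substrate 190 nM unlabeled plus 10 nM radiolabeled estradiol with 500 μM NAD+. Stopped with excess estradiol/estrone. Radiolabeled steroids separated by TLC and counted; at least three independent measurements. Rest activity at 20 μM as % of control.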

[2] = molecular target: T2, 17-beta-hydroxysteroid dehydrogenase type 3 (Homo sapiens) (UniProt P37058); experiment: Inhibition of 17beta-HSD3 (unknown origin) expressed in intact HEK293 cells assessed as residual enzyme activity at 20 uM; assay type: cell-based
T2 sequence (whole entry): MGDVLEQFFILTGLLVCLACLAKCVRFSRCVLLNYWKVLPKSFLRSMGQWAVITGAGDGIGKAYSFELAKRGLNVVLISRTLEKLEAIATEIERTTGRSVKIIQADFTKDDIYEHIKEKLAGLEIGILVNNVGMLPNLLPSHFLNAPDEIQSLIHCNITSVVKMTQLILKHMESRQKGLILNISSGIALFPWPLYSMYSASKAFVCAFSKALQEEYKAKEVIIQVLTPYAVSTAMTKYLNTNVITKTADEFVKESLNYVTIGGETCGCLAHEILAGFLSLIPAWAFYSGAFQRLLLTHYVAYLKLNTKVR
How it was run: (§2)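 HEK-293 cells transiently transfected with 17β-HSD3 by calcium phosphate were seeded at 15 000 cells/well and tested 24 h later in charcoal-treated DMEM. Inhibitor was preincubated 20 min at 37 °C. Substrate was 190 nM unlabeled plus 10 nM radiolabeled androstenedione for 30 min. Reactions stopped with excess androstenedione/testosterone. TLC separation and scintillation counting.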

[3] = molecular target: T3, 17-beta-hydroxysteroid dehydrogenase type 2 (Homo sapiens, UniProt P37059); experiment: Inhibition of 17beta-HSD2 (unknown origin) expressed in HEK293 cells lysate; assay type: cell-free; how it was run: as §1
T3 sequence (P37059 whole entry): T1 sequence (whole entry)

[4] = molecular target: T4, 17-beta-hydroxysteroid dehydrogenase type 1 (Homo sapiens) (UniProt P14061); experiment: Inhibition of 17beta-HSD1 (unknown origin) expressed in HEK293 cells lysate assessed as residual enzyme activity at 20 uM; assay type: cell-free
T4 sequence (whole entry): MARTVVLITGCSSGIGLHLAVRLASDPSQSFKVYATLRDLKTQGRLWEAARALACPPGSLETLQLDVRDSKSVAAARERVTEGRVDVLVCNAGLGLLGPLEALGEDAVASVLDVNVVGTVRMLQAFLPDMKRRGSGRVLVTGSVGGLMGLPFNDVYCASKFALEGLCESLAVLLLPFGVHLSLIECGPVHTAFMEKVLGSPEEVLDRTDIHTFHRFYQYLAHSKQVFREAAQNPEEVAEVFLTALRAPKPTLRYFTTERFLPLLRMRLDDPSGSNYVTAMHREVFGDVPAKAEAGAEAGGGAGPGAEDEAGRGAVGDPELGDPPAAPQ
How it was run: (§3)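 Lysate of HEK-293 cells transfected by calcium phosphate with human 17β-HSD1, harvested after 48 h. Incubated 10 min at 37 °C in TS2 buffer (pH 7.4) with inhibitor or 0.2% DMSO/chloroform. Substrate 190 nM unlabeled plus 10 nM radiolabeled estrone with 500 μM NADPH. Stopped with excess estradiol/estrone. TLC separation and scintillation counting; at least three independent measurements.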

[5] = molecular target: T5, 11-beta-hydroxysteroid dehydrogenase 1 (Homo sapiens, UniProt P28845); experiment: Inhibition of 11beta-HSD1 (unknown origin) expressed in HEK293 cells lysate; assay type: cell-free
How it was run: (§4)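 Lysates of stably transfected cells expressing 11β-HSD1 or 11β-HSD2, 10 min at 37 °C in TS2 buffer (pH 7.4) with inhibitor or 0.2% DMSO solvent. Reactions stopped after 10 min with excess unlabeled cortisone/cortisol. Steroids separated by TLC and quantified by scintillation counting. At least three independent measurements. Lines 2 and 3 report rest activity at 20 μM as % of control.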
Target sequence in this assay (P28845 whole entry): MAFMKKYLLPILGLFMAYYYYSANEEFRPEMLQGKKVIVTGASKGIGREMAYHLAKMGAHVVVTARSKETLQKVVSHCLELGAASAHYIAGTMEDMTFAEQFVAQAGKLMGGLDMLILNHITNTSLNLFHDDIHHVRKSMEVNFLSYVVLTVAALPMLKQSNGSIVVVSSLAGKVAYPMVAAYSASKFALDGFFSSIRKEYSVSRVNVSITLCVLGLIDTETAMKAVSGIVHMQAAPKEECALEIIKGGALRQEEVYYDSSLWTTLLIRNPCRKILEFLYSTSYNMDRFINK

[6] = molecular target: T6, 11-beta-hydroxysteroid dehydrogenase type 2 (Homo sapiens) (UniProt P80365); experiment: Inhibition of 11beta-HSD2 (unknown origin) expressed in HEK293 cells lysate assessed as residual enzyme activity at 20 uM; assay type: cell-free; how it was run: as §4
T6 sequence (whole entry): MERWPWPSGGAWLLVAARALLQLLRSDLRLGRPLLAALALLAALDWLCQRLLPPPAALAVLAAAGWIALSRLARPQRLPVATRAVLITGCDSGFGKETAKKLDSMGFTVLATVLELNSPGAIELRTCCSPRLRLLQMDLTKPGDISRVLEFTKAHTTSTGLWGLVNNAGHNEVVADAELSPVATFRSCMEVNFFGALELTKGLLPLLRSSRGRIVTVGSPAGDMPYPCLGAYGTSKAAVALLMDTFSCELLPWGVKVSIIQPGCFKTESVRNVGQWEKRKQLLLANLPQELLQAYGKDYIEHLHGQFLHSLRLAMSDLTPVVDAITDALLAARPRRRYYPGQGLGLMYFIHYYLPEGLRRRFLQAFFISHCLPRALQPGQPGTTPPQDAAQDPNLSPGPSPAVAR

[7] = molecular target: T5, 11-beta-hydroxysteroid dehydrogenase 1; experiment: Inhibition of 11beta-HSD1 (unknown origin) expressed in HEK293 cells lysate assessed as residual enzyme activity at 20 uM; assay type: cell-free; how it was run: as §4
Target sequence in this assay (P28845 whole entry, looked up): as the sequence (P28845 whole entry) above

[8] = molecular target: T3, 17-beta-hydroxysteroid dehydrogenase type 2; experiment: Inhibition of 17beta-HSD2 (unknown origin) expressed in intact HEK293 cells; assay type: cell-based
How it was run: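 Transfected HEK-293 cells were seeded at 15 000 cells/well 24 h after transfection and assayed 24 h later in charcoal-treated DMEM. Inhibitor was preincubated 20 min at 37 °C, followed by 190 nM unlabeled plus 10 nM radiolabeled estradiol for 20 min. Reactions stopped with excess estradiol/estrone. Steroids separated by TLC and measured by scintillation counting.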

[9] = molecular target: T7, 17-beta-hydroxysteroid dehydrogenase type 3 (Homo sapiens, UniProt P37058); experiment: Inhibition of 17beta-HSD3 (unknown origin) expressed in intact HEK293 cells; assay type: cell-based; how it was run: as §2
T7 sequence (P37058 whole entry): T2 sequence (whole entry)

[10] = molecular target: T8, 17-beta-hydroxysteroid dehydrogenase type 1 (Homo sapiens, UniProt P14061); experiment: Inhibition of 17beta-HSD1 (unknown origin) expressed in HEK293 cells lysate; assay type: cell-free; how it was run: as §3
T8 sequence (P14061 whole entry): T4 sequence (whole entry)

## Cc1ccc(C)c(S(=O)(=O)Nc2ccc(O)cc2)c1
[1]
  Activity: 39%

## COc1cc(C)c(S(=O)(=O)Nc2ccc(C(=O)O)cc2)cc1C
[1]
  Activity: > 70%

## O=S(=O)(Nc1cccc(Cl)c1)c1ccc(F)cc1
[1]
  Activity: > 70%

## CC(=O)Nc1ccc(S(=O)(=O)Oc2ccc3c(c2)NCCC3)cc1
[1]
  Activity: > 70%

## COc1ccc(S(=O)(=O)Nc2cccc(O)c2)c2c1CCCC2
[2]
  Activity: > 70%
[3]
  IC50: 15 µM
[4]
  Activity: 53%
[5]
  IC50: 13 µM
[6]
  Activity: > 70%

## CCc1ccc(CC)c(S(=O)(=O)Nc2cc(OC)ccc2OC)c1
[1]
  Activity: > 70%

## Cc1ccc(NS(=O)(=O)c2cccc(C(F)(F)F)c2)cc1O
[2]
  Activity: > 70%
[3]
  IC50: 7.1 µM
[4]
  Activity: > 70%
[1]
  Activity: 25%
[6]
  Activity: > 70%
[7]
  Activity: > 70%

## CC(=O)Nc1ccccc1OS(=O)(=O)c1ccc(C)c(C)c1
[1]
  Activity: > 70%

## CC(=O)Nc1ccccc1NS(=O)(=O)c1c(C)c(C)cc(C)c1C
[1]
  Activity: > 70%

## O=S(=O)(Nc1ccc(F)c(Cl)c1)c1ccc(F)cc1
[1]
  Activity: 45%

## COc1ccc(NS(=O)(=O)c2ccc(Cl)cc2)cc1
[1]
  Activity: > 70%

## Clc1ccc(Cl)c(-c2ccc(CNc3nn[nH]n3)o2)c1
[2]
  Activity: > 70%
[3]
  IC50: 33 µM
[4]
  Activity: > 70%
[1]
  Activity: 29%
[6]
  Activity: > 70%
[7]
  Activity: > 70%

## O=C(CSc1nccc(O)n1)Nc1cccc2nsnc12
[2]
  Activity: > 70%
[3]
  IC50: 1.5 µM
[4]
  Activity: > 70%
[1]
  Activity: 8%
[6]
  Activity: > 70%
[8]
  IC50: 1.1 µM
[7]
  Activity: > 70%

## CC(O)c1ccccc1NS(=O)(=O)c1ccc(F)cc1 (stereo not drawn)
[1]
  Activity: > 70%

## O=S(=O)(Nc1ccc(O)cc1)c1ccc(Cl)cc1
[1]
  Activity: 55%

## Cc1cc(S(=O)(=O)Nc2cc(Cl)ccc2O)ccc1F
[1]
  Activity: 44%

## O=S(=O)(Nc1cccc(O)c1)c1ccc(Br)cc1
[2]
  Activity: > 70%
[3]
  IC50: 4.9 µM
[4]
  Activity: > 70%
[6]
  Activity: > 70%
[7]
  Activity: > 70%

## CC(C)(C)c1ccc(S(=O)(=O)Oc2ccccc2O)cc1
[3]
  IC50: 0.24 µM
[4]
  Activity: > 70%
[5]
  IC50: 2.1 µM
[1]
  Activity: 6%
[9]
  IC50: 8.5 µM
[6]
  Activity: > 70%
[8]
  IC50: 0.52 µM

## COc1ccc(/C=N/NC(=O)COc2c(Br)cc(C)cc2Br)c(OC)c1
[1]
  Activity: 38%

## Cc1cc(Br)c(OCC(=O)N/N=C/c2c(C)cc(O)cc2O)c(Br)c1
[1]
  Activity: 64%

## COc1ccc(S(=O)(=O)Nc2ccc(O)c3c2CCCC3)cc1
[2]
  Activity: > 70%
[3]
  IC50: 9.6 µM
[4]
  Activity: > 70%
[5]
  IC50: 8.1 µM
[6]
  Activity: > 70%

## Cc1cc(C)c(S(=O)(=O)Nc2cccc(O)c2)cc1C
[2]
  Activity: 43%
[3]
  IC50: 3.3 µM
[4]
  Activity: > 70%
[6]
  Activity: > 70%
[7]
  Activity: > 70%

## Cc1ccc(NS(=O)(=O)c2cccc(Br)c2)cc1O
[2]
  Activity: > 70%
[3]
  IC50: 6.3 µM
[4]
  Activity: 58%
[6]
  Activity: > 70%
[7]
  Activity: > 70%

## COc1ccccc1OS(=O)(=O)c1ccc(NC(C)=O)cc1
[1]
  Activity: > 70%

## O=S(=O)(Nc1ccccc1CO)c1ccc(Cl)cc1
[1]
  Activity: > 70%

## COc1ccc(NS(=O)(=O)c2cc(C)ccc2C)cc1
[1]
  Activity: > 70%

## COc1cc(C)c(S(=O)(=O)Nc2ccc(Cl)cc2)cc1C
[1]
  Activity: > 70%

## Cc1ccc(NS(=O)(=O)c2ccc(Cl)cc2)cc1O
[1]
  Activity: 45%

## O=S(=O)(Nc1ccccc1F)c1ccc(Br)cc1
[1]
  Activity: > 70%

## COc1ccc(S(=O)(=O)Nc2ccc(C)c(O)c2)cc1
[1]
  Activity: 47%

## O=C(CSc1ncccn1)Nc1cccc2nsnc12
[1]
  Activity: > 70%

## O=S(=O)(Nc1ccc(O)c(Cl)c1)c1ccc(F)cc1
[3]
  IC50: 3 µM
[4]
  Activity: > 70%
[1]
  Activity: 9%
[9]
  IC50: 3.9 µM
[6]
  Activity: > 70%
[8]
  IC50: 10 µM
[7]
  Activity: > 70%

## CCC(=O)c1ccc(OS(=O)(=O)c2ccc(NC(C)=O)cc2)cc1
[1]
  Activity: 67%

## Cc1cc(C)c(S(=O)(=O)Nc2ccc(O)cc2)c(C)c1
[1]
  Activity: 33%

## Cc1cc(C)c(OCC(=O)N/N=C/c2ccc(O)cc2O)c(Br)c1
[3]
  IC50: 4.1 µM
[4]
  Activity: 52%
[1]
  Activity: 9%
[9]
  IC50: 1.6 µM
[6]
  Activity: 61%
[8]
  IC50: 23 µM
[7]
  Activity: 69%

## Cc1cc(S(=O)(=O)Nc2cccc(O)c2)c(C)cc1Cl
[10]
  IC50: 18 µM
[2]
  Activity: 53%
[3]
  IC50: 1 µM
[6]
  Activity: > 70%
[7]
  Activity: > 70%

## COc1cc(C)c(S(=O)(=O)Nc2cccc(O)c2)cc1C
[2]
  Activity: > 70%
[3]
  IC50: 6.9 µM
[4]
  Activity: > 70%
[1]
  Activity: 15%
[6]
  Activity: > 70%
[7]
  Activity: > 70%

## C/C(=N\NC(=O)COc1ccc(C)cc1Br)c1ccc(O)cc1O
[1]
  Activity: > 70%

## COc1ccccc1OS(=O)(=O)c1ccc(C(C)(C)C)cc1
[1]
  Activity: 51%

## Cc1ccc(Cl)cc1NS(=O)(=O)c1ccc(F)cc1
[1]
  Activity: > 70%
